From PubChem
PP1 inh – PP1-alpha phosphatase inhibitors, primary screen, counter-screen for PP5 inhibitor project, biochemical, fluorescence, OMFP substrate, single point. Serine/threonine-protein phosphatase PP1-alpha catalytic subunit (Homo sapiens), P62136. purified PP1alpha. inhibition, % at 6.7 µM. actives 0.9% (n = 320,000). AID 2235, 2010;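 active means inhibition above the mean inhibition of all tested compounds plus 3 SD, computed separately for each screening campaign, cut at about 15% in these data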
Target sequence (P62136 whole entry, looked up): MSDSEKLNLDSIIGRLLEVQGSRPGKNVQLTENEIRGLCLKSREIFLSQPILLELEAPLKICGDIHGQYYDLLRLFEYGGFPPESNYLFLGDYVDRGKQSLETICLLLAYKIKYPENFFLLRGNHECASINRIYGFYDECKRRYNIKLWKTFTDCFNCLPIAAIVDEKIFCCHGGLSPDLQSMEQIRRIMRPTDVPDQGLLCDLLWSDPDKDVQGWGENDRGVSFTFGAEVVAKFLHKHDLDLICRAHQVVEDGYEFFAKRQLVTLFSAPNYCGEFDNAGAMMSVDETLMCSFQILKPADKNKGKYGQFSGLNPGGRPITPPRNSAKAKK
HNF4A DNA FP – change in binding of human HNF4A to DNA, primary screen, biochemical, fluorescence polarization, FITC-DNA. Hepatocyte nuclear factor 4-alpha (Homo sapiens), P41235. 1 h. activity change, % at 10 µM. actives 0.3% (n = 360,000); in the data active means activity change above about 30%, passing the limit was not always enough
Rpn11 inh – Rpn11 (PSMD14) deubiquitinase inhibitors, primary screen, biochemical, fluorescence polarization, uHTS. 26S proteasome non-ATPase regulatory subunit 14 (Homo sapiens), O00487. human 26S proteasome, Ub4-pepOG fluorescence polarization; 20S core pre-blocked with epoxomicin. inhibition, % at 20 µM. actives 0.59% (n = 360,000). AID 588493, 2011;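 active means inhibition at 20 µM, scaled to each plate's controls, above about 33%, limit read from the data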
NadD block – inhibitors of S. aureus NadD, primary screen, biochemical, colorimetric, uHTS; inhibition, % at 20 µM; Nicotinate-nucleotide adenylyltransferase NadD (Staphylococcus aureus N315); purified NadD enzyme, colorimetric absorbance read-out; actives 0.78% (n = 360,000); in the data active means inhibition above about 26%
TPT1 inhibitor – Candida albicans TPT1 enzyme inhibitors, primary screen, biochemical, fluorescence polarization; tRNA 2'-phosphotransferase TPT1 (Candida albicans SC5314); recombinant caTPT1, FP RNA substrate dephosphorylation; inhibition, % at 5 µM; actives 0.81% (n = 300,000); AID 1962, 2009;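 active means inhibition above the mean of all tested compounds plus 3 SD, set per screening campaign, cut at about 24% in these data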;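 further: plate controls were DMSO alone for no effect and ferristatin control at 100 nM for full effect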
CSN deneddyl inh – inhibitors of CSN-mediated cullin deneddylation, primary screen, biochemical, fluorescence polarization, uHTS; COP9 signalosome complex subunit 5 (Homo sapiens), Q92905; Purified CSN, SCF-Nedd8-OG deneddylation; AID 651999, 2013; actives 0.38% (n = 360,000); inhibition, % at 12.5 µM;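 active means pattern-corrected inhibition above about 35%, with an unprinted fluorescence ratio check between 0.5 and 1.5, limit read from the data, passing the limit was not always enough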;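 further: 0% = enzyme with substrate and 100% = substrate without enzyme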
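Test system: Human Csn5 produced in HEK293T cells | Compound: 12.5 µM single point | Times: 90 min, room temperature | Signal: Fluorescence polarization readout | Read-out basis: % inhibition of substrate cleavage by Csn5 | Controls: no-enzyme wells high, enzyme-with-substrate wells low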
caTPT1 confirm – Candida albicans TPT1 inhibitors, confirmation, biochemical, fluorescence polarization, triplicate. shares compounds with TPT1 inhibitor. recombinant caTPT1, RNase T1 coupled. AID 2149, 2009. inhibition, % at 5 µM. actives 74% (n = 2,400);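 active means inhibition above the primary screen limit, the mean inhibition of all tested compounds plus 3 SD, cut at about 25% in these data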
RNase T1 inh – RNase T1 inhibitors, counter-screen for TPT1 inhibitor project, biochemical, fluorescence polarization | shares compounds with TPT1 inhibitor | RNase T1 cleavage, 1536-well | inhibition, % at 5 µM | actives 83% (n = 2,400) | AID 2153, 2009;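 active means inhibition above the solvent-only control well mean plus 3 SD, limit set per screening run, cut at about 23% in these data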;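 further: plate controls were DMSO wells with enzyme for no effect and wells without RNase T1 for full effect; inhibitors block cleavage so intact labeled substrate keeps polarization high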
Target sequence (P00651 whole entry, looked up): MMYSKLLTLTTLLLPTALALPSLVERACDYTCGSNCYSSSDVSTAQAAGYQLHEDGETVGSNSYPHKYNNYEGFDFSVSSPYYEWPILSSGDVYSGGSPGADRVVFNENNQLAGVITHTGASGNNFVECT
Rpn11 inh conf – Rpn11 (PSMD14) deubiquitinase inhibitors, confirmation, biochemical, fluorescence polarization, single concentration; purified human 26S proteasome, Ub4-pepOG fluorescence polarization; proteasome pretreated with epoxomicin; actives 29% (n = 1,900); shares compounds with Rpn11 inh; inhibition, % at 20 µM
MMP-2 inh – MMP-2 enzyme inhibition, confirmation, counter-screen for RPN11 inhibitor project, biochemical, fluorescence, single concentration. shares compounds with Rpn11 inh. recombinant MMP-2, FRET peptide cleavage fluorescence. inhibition, % at 20 µM. actives 4% (n = 1,900);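 further: human MMP-2 activated beforehand with APMA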
Thrombin inh – bovine thrombin protease inhibition, confirmation, counter-screen for Rpn11 inhibitor project, biochemical, fluorescence polarization, single concentration. shares compounds with Rpn11 inh. bovine thrombin cleavage of Ub4-pepOG. inhibition, % at 20 µM. actives 13% (n = 1,900). AID 602333, 2012;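 active means mean inhibition at least 40% at 20 µM, or signal 3 deviations below plate average, so some actives read negative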;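 further: plate controls were thrombin with DMSO for no effect and buffer wells lacking thrombin for full effect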
An asterisk follows results filed as active. In the library only some 2.7% were active in any assay of this set; here they are far more common. Unless noted, no stated cut-off is given here; in the data, active means inhibition above about 40%; inactive means the rest.

Screening CC(NC(=O)/C(C#N)=C/c1ccc(C(=O)O)cc1)c1ccccc1 (centres undefined) returned PP1 inh 1, HNF4A DNA FP 4, Rpn11 inh 1, NadD block 1, TPT1 inhibitor -5 and CSN deneddyl inh 5.
Cc1ccc(S(=O)(=O)Nc2cc(C)cn(Cc3ccc(F)cc3)c2=O)cc1 was read as PP1 inh 2, HNF4A DNA FP 18, Rpn11 inh 60*, NadD block 3, TPT1 inhibitor 24*, CSN deneddyl inh 18, caTPT1 confirm 36*, RNase T1 inh 47*, Rpn11 inh conf 33, MMP-2 inh -19 and Thrombin inh 59*.
CCNC(=O)CSc1nc2ccccc2c(=O)n1-c1cccc(OC)c1 was read as PP1 inh -4, HNF4A DNA FP -1, Rpn11 inh 0, NadD block -8, TPT1 inhibitor 0 and CSN deneddyl inh 0.
`Cc1ccc(OCC(=O)Nc2ccc(S(=O)(=O)N3CCOCC3)cc2)c(Br)c1` gave PP1 inh -3, HNF4A DNA FP 3, Rpn11 inh -4, NadD block -4, TPT1 inhibitor 0 and CSN deneddyl inh -1.
For CCc1ccc(-c2cc(C(=O)Nc3ccc(S(=O)(=O)NC(C)=O)cc3)c3ccccc3n2)cc1 the results were PP1 inh 1, HNF4A DNA FP 0, Rpn11 inh 2, NadD block 13, TPT1 inhibitor -1 and CSN deneddyl inh -4.
`COc1ccc(/C=C2\SC(=S)N(C(C(=O)O)c3ccccc3)C2=O)c(OC)c1` (centres undefined) gave PP1 inh 9, HNF4A DNA FP 28, Rpn11 inh 41*, NadD block 6, TPT1 inhibitor 27*, CSN deneddyl inh 14, caTPT1 confirm 40*, RNase T1 inh 53*, Rpn11 inh conf 18, MMP-2 inh -24 and Thrombin inh 21.
For Cc1ccc(NC(=O)c2cc(S(=O)(=O)N3CCCCC3)ccc2N2CCOCC2)c(C)c1 the results were HNF4A DNA FP 1, Rpn11 inh -1, NadD block 2 and CSN deneddyl inh -1.
For Nc1c(C(=O)Nc2ccccc2F)sc2nc(-c3ccco3)ccc12 the results were PP1 inh 7, HNF4A DNA FP 20, Rpn11 inh 44*, NadD block 13, TPT1 inhibitor 31*, CSN deneddyl inh 19, caTPT1 confirm 27*, RNase T1 inh 38*, Rpn11 inh conf 12, MMP-2 inh -29 and Thrombin inh 11.
For O=C(Nc1ccc(Cl)cc1)Nc1cccc2nsnc12 the results were PP1 inh 2, HNF4A DNA FP 3, Rpn11 inh 0, NadD block -7, TPT1 inhibitor -2 and CSN deneddyl inh -4.
O=C1CC(=O)N(Cc2ccco2)C(=S)N1 was read as PP1 inh -3, HNF4A DNA FP -20, Rpn11 inh 191*, NadD block 16, TPT1 inhibitor 111*, CSN deneddyl inh 61*, caTPT1 confirm 21, RNase T1 inh 31*, Rpn11 inh conf 102*, MMP-2 inh 82* and Thrombin inh active.
Nc1ccc(Nc2ccccc2N)cc1 was read as PP1 inh 14, HNF4A DNA FP -28, Rpn11 inh 35*, NadD block 29, TPT1 inhibitor 25*, CSN deneddyl inh 8, caTPT1 confirm 26*, RNase T1 inh 36*, Rpn11 inh conf 1, MMP-2 inh -16 and Thrombin inh -2.
For CCC1=NN2C(=N)/C(=C\c3cccn3-c3ccc(Cl)cc3)C(=O)N=C2S1 the results were PP1 inh -3, HNF4A DNA FP 5, Rpn11 inh 22, NadD block 14, TPT1 inhibitor 4 and CSN deneddyl inh 4.
Screening CCN(CCO)c1ccc(N=Nc2cc(C)[nH]n2)cc1 returned PP1 inh -5, HNF4A DNA FP 47*, Rpn11 inh 70*, NadD block -5, TPT1 inhibitor 25*, CSN deneddyl inh 17, caTPT1 confirm 34*, RNase T1 inh 42*, Rpn11 inh conf 42*, MMP-2 inh -13 and Thrombin inh 36.
For Cc1ccc(OCc2cc(C(=O)NC(C)Cc3cccc(C)n3)no2)cn1 (centres undefined) the results were PP1 inh -2, HNF4A DNA FP -4, Rpn11 inh -2, NadD block -6, TPT1 inhibitor 2 and CSN deneddyl inh 1.
